Experimental data from article PMC5183561 (European journal of pharmacology, 2016).
Like-named read-outs stand apart in the source and are kept apart here. Where no end group is shown, it is not given here. [ ]: non-standard residue; d: D form. Dmt = Cc1cc(O)cc(C)c1C[C@H](N)C(=O)O; PWT2 core = not defined here

Legend:
[1] = system: rhesus monkeys (Macaca mulatta); assay: Warm water tail-withdrawal assay in monkeys; type: in vivo; details: n = 4; for duration of antinociception: 50°C water
[2] = biological target: mu-RLuc/β-arrestin 2-RGFP (Homo sapiens, UniProt P35372); assay: BRET mu/β-arrestin 2 interaction, SH-SY5Y whole cells; type: cell-based; details: intrinsic activity, dermorphin = 1.00, inactive = inactive up to 1 μM
[3] = biological target: T1, human recombinant NOP receptor (Homo sapiens, UniProt P41146); assay: Calcium mobilization, CHO cells coexpressing NOP and Gαqi5; type: cell-based
T1 sequence (P41146 whole entry): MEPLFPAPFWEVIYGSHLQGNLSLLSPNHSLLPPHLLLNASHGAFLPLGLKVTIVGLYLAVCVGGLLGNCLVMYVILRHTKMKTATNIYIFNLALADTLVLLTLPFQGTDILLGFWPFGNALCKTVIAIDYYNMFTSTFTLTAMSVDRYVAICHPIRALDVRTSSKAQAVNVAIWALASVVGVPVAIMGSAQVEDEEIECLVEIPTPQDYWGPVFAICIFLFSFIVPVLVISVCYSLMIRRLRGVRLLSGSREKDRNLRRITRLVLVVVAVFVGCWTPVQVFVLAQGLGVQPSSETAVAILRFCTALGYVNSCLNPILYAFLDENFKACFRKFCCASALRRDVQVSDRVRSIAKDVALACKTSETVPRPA

[4] = biological target: human recombinant mu receptor (Homo sapiens, UniProt P35372); assay: Calcium mobilization, CHO cells coexpressing mu and Gαqi5; type: cell-based
Chain of human recombinant mu receptor (P35372 whole entry): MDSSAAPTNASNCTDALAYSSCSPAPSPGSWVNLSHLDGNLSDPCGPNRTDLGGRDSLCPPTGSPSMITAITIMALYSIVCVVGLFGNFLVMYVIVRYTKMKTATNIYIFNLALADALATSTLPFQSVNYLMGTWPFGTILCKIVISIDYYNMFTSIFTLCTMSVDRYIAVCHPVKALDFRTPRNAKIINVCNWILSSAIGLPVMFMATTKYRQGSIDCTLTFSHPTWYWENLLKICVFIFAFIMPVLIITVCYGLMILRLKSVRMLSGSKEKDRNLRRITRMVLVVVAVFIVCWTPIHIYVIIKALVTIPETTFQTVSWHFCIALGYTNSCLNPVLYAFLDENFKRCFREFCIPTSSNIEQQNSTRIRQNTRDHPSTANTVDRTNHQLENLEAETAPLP

[5] = biological target: T2, recombinant human kappa opioid receptor (Homo sapiens, UniProt P41145); assay: Stimulated [35S]GTPγS binding, CHOkappa membranes; type: biochemical
T2 sequence (P41145 whole entry): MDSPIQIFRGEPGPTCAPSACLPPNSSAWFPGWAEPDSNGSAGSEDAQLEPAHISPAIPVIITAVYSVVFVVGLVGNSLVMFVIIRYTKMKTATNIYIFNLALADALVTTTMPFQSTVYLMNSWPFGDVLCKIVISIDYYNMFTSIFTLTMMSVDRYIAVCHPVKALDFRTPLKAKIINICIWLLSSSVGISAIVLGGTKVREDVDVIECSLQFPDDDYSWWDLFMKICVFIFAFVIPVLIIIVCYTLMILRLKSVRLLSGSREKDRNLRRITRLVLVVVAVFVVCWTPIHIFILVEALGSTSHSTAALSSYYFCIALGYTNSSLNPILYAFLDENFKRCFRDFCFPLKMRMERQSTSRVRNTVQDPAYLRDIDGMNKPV

[6] = biological target: T2, recombinant human kappa opioid receptor; assay: Displacement binding of [3H]-DPN, CHOkappa cell membranes; details: vs [Dmt^1]N/OFQ(1-13)-NH2
[7] = biological target: mu-RLuc/Gβ1-RGFP (Homo sapiens, UniProt P35372); assay: BRET mu/G-protein interaction, SH-SY5Y membranes; type: biochemical; details: intrinsic activity, dermorphin = 1.00
[8] = system: NOP over opioid receptors; assay: In vitro functional assays, NOP selectivity summary; design: species or system human; details: range over functional assays
[9] = system: rhesus monkeys (Macaca mulatta); assay: Scratching responses in monkeys after intrathecal administration; type: in vivo; details: 3 nmol i.t., any time point, n = 4
[10] = system: NOP and classical opioid receptors; assay: Calcium mobilization, summary over the four cell lines; type: cell-based, human
[11] = biological target: NOP-RLuc/Gβ1-RGFP (Homo sapiens, UniProt P41146); assay: BRET NOP/G-protein interaction, HEK-293 membranes; type: biochemical
[12] = biological target: T1, human recombinant NOP receptor; assay: Stimulated [35S]GTPγS binding, CHONOP membranes; type: biochemical; details: intrinsic activity, N/OFQ = 1.00, n≥5
[13] = biological target: NOP-RLuc/β-arrestin 2-RGFP (Homo sapiens, UniProt P41146); assay: BRET NOP/β-arrestin 2 interaction, HEK-293 whole cells; type: cell-based
[14] = biological target: recombinant human delta opioid receptor (Homo sapiens, UniProt P41143); assay: Stimulated [35S]GTPγS binding, CHOdelta membranes; type: biochemical; details: intrinsic activity, DPDPE = 1.00, n≥5
Chain of recombinant human delta opioid receptor (P41143 whole entry): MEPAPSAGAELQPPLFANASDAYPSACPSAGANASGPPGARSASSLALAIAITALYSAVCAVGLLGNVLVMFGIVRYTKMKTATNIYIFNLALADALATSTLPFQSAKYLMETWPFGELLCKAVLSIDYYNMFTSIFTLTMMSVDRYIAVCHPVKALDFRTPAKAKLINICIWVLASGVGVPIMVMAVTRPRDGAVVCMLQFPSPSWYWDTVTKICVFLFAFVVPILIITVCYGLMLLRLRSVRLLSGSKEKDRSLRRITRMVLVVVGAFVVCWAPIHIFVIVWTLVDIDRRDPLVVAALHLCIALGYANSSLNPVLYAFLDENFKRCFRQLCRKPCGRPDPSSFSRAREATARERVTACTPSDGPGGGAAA

[15] = biological target: human recombinant kappa receptor (Homo sapiens, UniProt P41145); assay: Calcium mobilization, CHO cells coexpressing kappa and Gαqi5; type: cell-based; details: intrinsic activity, dynorphin A = 1.00
Chain of human recombinant kappa receptor (P41145 whole entry): as the sequence (P41145 whole entry) above

[16] = biological target: recombinant human mu opioid receptor (Homo sapiens, UniProt P35372); assay: Stimulated [35S]GTPγS binding, CHOmu membranes; type: biochemical
Chain of recombinant human mu opioid receptor (P35372 whole entry): as the sequence (P35372 whole entry) above

[17] = biological target: delta receptor (Homo sapiens, UniProt P41143); assay: Calcium mobilization, CHO cells coexpressing delta and GαqG66Di5; type: cell-based
Chain of delta receptor (P41143 whole entry): as the sequence (P41143 whole entry) above

[18] = system: NOP and classical opioid receptors; assay: Receptor binding studies, summary over all four receptors; design: species or system human; details: at all receptors (NOP, mu, kappa, delta), vs [Dmt^1]N/OFQ(1-13)-NH2
Outline: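 CHO membranes expressing human receptors (20–40 μg protein) were incubated 1 h at room temperature in 50 mM Tris, 0.5% BSA with test compound (1 pM–10 μM). […] Bound ligand was collected by filtration on PEI-soaked GF/B filters.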

[19] = system: rhesus monkeys (Macaca mulatta); assay: Overt side effects; type: in vivo; details: 0.3-3 nmol i.t.
[20] = biological target: T3, human recombinant mu opioid receptor (human, UniProt P35372 1-400); assay: cell-based or functional assay
T3 sequence (P35372 whole entry): as the sequence (P35372 whole entry) above

[21] = biological target: human recombinant N/OFQ (NOP) receptor (human, UniProt P41146 1-370); assay: radioligand binding
Chain of human recombinant N/OFQ (NOP) receptor (P41146 whole entry): as the sequence (P41146 whole entry) above

[22] = biological target: T3, human recombinant mu opioid receptor; assay: radioligand binding
[23] = biological target: human recombinant kappa opioid receptor (human, UniProt P41145 1-380); assay: radioligand binding
Chain of human recombinant kappa opioid receptor (P41145 whole entry): as the sequence (P41145 whole entry) above

[24] = biological target: human recombinant delta opioid receptor (human, UniProt P41143 1-372); assay: radioligand binding
Chain of human recombinant delta opioid receptor (P41143 whole entry, stated change not applied): as the sequence (P41143 whole entry) above

[25] = biological target: T3, human recombinant mu opioid receptor; assay: radioligand binding; remark: listed apart in the source
[26] = agonist stimulated over basal specific binding, mean ± S.E.M.

## O=C1CC[C@@]2(O)[C@H]3Cc4ccc(O)c5c4[C@@]2(CCN3CC2CC2)[C@H]1O5 [naltrexone, Naltrexone, reference compound]
[1]; naltrexone 0.03 mg/kg s.c., given 1 h 10 min after PWT2-[Dmt^1]
  effect of antagonist on i.t. PWT2-[Dmt^1] (3 nmol)-induced antinociception: inactive

## Cc1cc(O)cc(C)c1C[C@H](N)C(=O)NCC(=O)NCC(=O)N[C@@H](Cc1ccccc1)C(=O)N[C@H](C(=O)NCC(=O)N[C@@H](C)C(=O)N[C@@H](CCCNC(=N)N)C(=O)N[C@@H](CCCCN)C(=O)N[C@@H](CO)C(=O)N[C@@H](C)C(=O)N[C@@H](CCCNC(=N)N)C(=O)N[C@@H](CCCCN)C(=O)N[C@@H](CSC1CC(=O)N(CCC(=O)NCCCN(CCCCN(CCCNC(=O)CCN2C(=O)CC(SC[C@H](NC(=O)[C@H](CCCCN)NC(=O)[C@H](CCCNC(=N)N)NC(=O)[C@H](C)NC(=O)[C@H](CO)NC(=O)[C@H](CCCCN)NC(=O)[C@H](CCCNC(=N)N)NC(=O)[C@H](C)NC(=O)CNC(=O)[C@@H](NC(=O)[C@H](Cc3ccccc3)NC(=O)CNC(=O)CNC(=O)[C@@H](N)Cc3c(C)cc(O)cc3C)[C@@H](C)O)C(N)=O)C2=O)CCCNC(=O)CCN2C(=O)CC(SC[C@H](NC(=O)[C@H](CCCCN)NC(=O)[C@H](CCCNC(=N)N)NC(=O)[C@H](C)NC(=O)[C@H](CO)NC(=O)[C@H](CCCCN)NC(=O)[C@H](CCCNC(=N)N)NC(=O)[C@H](C)NC(=O)CNC(=O)[C@@H](NC(=O)[C@H](Cc3ccccc3)NC(=O)CNC(=O)CNC(=O)[C@@H](N)Cc3c(C)cc(O)cc3C)[C@@H](C)O)C(N)=O)C2=O)CCCNC(=O)CCN2C(=O)CC(SC[C@H](NC(=O)[C@H](CCCCN)NC(=O)[C@H](CCCNC(=N)N)NC(=O)[C@H](C)NC(=O)[C@H](CO)NC(=O)[C@H](CCCCN)NC(=O)[C@H](CCCNC(=N)N)NC(=O)[C@H](C)NC(=O)CNC(=O)[C@@H](NC(=O)[C@H](Cc3ccccc3)NC(=O)CNC(=O)CNC(=O)[C@@H](N)Cc3c(C)cc(O)cc3C)[C@@H](C)O)C(N)=O)C2=O)C1=O)C(N)=O)[C@@H](C)O (stereo partly shown) [PWT2-[Dmt^1], PWT2-[Dmt^1]N/OFQ(1-13)]
[2]
  α ± S.E.M. mu, β-arrestin2: 0.82 ± 0.07
[3]; NOP
  reduced potency compared to N/OFQ: 58 fold
[3]; intrinsic activity, N/OFQ = 1.00
  α ± S.E.M. NOP: 0.98 ± 0.08
[4]; CHO, read-out: maximal effects over basal, mu
  Emax: 283 ± 3%
[4]; calcium mobilization, intrinsic activity, dermorphin = 1.00
  α ± S.E.M. mu: 0.87 ± 0.04
[4]; calcium mobilization, mu
  lower potency compared to dermorphin: 23 fold
[5]; [26]
  Emax as stimulation factor, kappa: 2.43 ± 0.08 fold
[5]; intrinsic activity, dynorphin A = 1.00, n≥5
  α ± S.E.M. kappa: 1.40 ± 0.11
[6]
  loss of affinity at kappa compared to parent compound: ~ 18 fold
[7]
  α ± S.E.M. mu, Gβ1-protein: 1.43 ± 0.12
[8]
  NOP selectivity in in vitro functional assays: 2 – 10 fold
[9]
  scratching responses in 15-min observation period: did not significantly elicit scratching responses
[10]
  reduced potency compared to [Dmt^1]N/OFQ(1-13)-NH2: 3 to 30 fold
[11]
  α ± S.E.M. NOP, Gβ1-protein: 1.04 ± 0.04
[12]
  α ± S.E.M. NOP: 1.23 ± 0.13
[13]
  α ± S.E.M. NOP, β-arrestin2: 0.58 ± 0.10
[14]
  α ± S.E.M. delta: 0.87 ± 0.07
[15]
  α ± S.E.M. kappa: 0.86 ± 0.03
[16]; [26]
  Emax as stimulation factor, mu: 2.84 ± 0.11 fold
[16]; intrinsic activity, dermorphin = 1.00, n≥5
  α ± S.E.M. mu: 0.98 ± 0.07
[17]; delta
  potency lower than DPDPE: 23 fold
[17]; intrinsic activity, DPDPE = 1.00
  α ± S.E.M. delta: 0.80 ± 0.08
[1]; 0.3 nmol i.t.
  duration of antinociception: 2 h
[1]; 1 nmol i.t.
  duration of antinociception: 6 h
[1]; 3 nmol i.t.
  duration of antinociception: 24 h
[18]
  lower affinity than the parent peptide: approximately 10 fold
[19]
  overt side effects including sedation or motor impairment: did not cause any overt side effects

## YAFGYPS [Dermorphin]
[20]
  stimulation of [^35S]GTPγS binding, CHO mu membranes: Emax as stimulation factor: 2.88 fold

## [Dmt]GGFTGARKSARKC(PWT2 core)-NH2 (reading uncertain; also: Cys14 joined to the PWT2 core by thio-Michael reaction) [PWT2-[Dmt^1]N/OFQ(1-13)]
[20]
  stimulation of [^35S]GTPγS binding, CHO mu membranes: Emax as stimulation factor: 2.84 fold
[21]
  pKi: 9.13
[22]
  pKi: 9.25
[23]
  pKi: 9.13
[24]
  pKi: 8.42

B1: [Dmt^1]N/OFQ(1-13)-NH2 (peptide)
peptide: [Dmt]GGFTGARKSARK-NH2
modifications: N-terminus assumed
SMILES: Cc1cc(O)cc(C)c1C[C@H](N)C(=O)NCC(=O)NCC(=O)N[C@@H](Cc1ccccc1)C(=O)N[C@H](C(=O)NCC(=O)N[C@@H](C)C(=O)N[C@@H](CCCNC(=N)N)C(=O)N[C@@H](CCCCN)C(=O)N[C@@H](CO)C(=O)N[C@@H](C)C(=O)N[C@@H](CCCNC(=N)N)C(=O)N[C@@H](CCCCN)C(N)=O)[C@@H](C)O
[20]
  stimulation of [^35S]GTPγS binding, CHO mu membranes: Emax as stimulation factor: 3.06 fold
[21]
  pKi: 10.4
[25]
  pKi: 10.4
[22]
  pKi: 10
[23]
  pKi: 10.4
[24]
  pKi: 9.99
